STAT3 activator: STAT3 signaling activation; U3A cells, IL-6 STAT3-luciferase reporter, luminescence; 100% = signal with IL-6 EC80 alone; activation (% of control), % at 5.6 µM; hit rate 0.91% among 190,000;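 active means activation above the screen-wide mean of compound activation plus 3 SD, cut at about 130% in these data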;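 further: 0% = background luminescence of wells with medium and substrate only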
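Material: STAT3-luciferase reporter U3A cells; Probe or stimulus: IL-6 (33 ng/mL); Incubation: compound pre-incubation 1 h before IL-6, then 6 h stimulation at 37 °C; Technique: luminescence from STAT3-driven luciferase reporter; Evaluation: % activation versus median of IL-6-stimulated wells; Controls: IL-6-only high control.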
PERK inh: human PERK inhibition, primary cell-based screen; Q9NZJ5; CHO PERK-DD fusion, SEAP luminescence translation reporter; inhibition, % at 5.6 µM; hit rate 0.17% among 220,000; AID 1416;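 active means inhibition above the mean inhibition of all tested compounds plus 3 SD, set separately per screening campaign, cut at about 2.9% in these data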;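 further: PERK kinase domain activated by AP20187 dimerizer at 100 nM; 0% = DMSO with dimerizer and 100% = rapamycin at 8.4 µM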
Target sequence (Q9NZJ5 whole entry, looked up, the tested form may be a part): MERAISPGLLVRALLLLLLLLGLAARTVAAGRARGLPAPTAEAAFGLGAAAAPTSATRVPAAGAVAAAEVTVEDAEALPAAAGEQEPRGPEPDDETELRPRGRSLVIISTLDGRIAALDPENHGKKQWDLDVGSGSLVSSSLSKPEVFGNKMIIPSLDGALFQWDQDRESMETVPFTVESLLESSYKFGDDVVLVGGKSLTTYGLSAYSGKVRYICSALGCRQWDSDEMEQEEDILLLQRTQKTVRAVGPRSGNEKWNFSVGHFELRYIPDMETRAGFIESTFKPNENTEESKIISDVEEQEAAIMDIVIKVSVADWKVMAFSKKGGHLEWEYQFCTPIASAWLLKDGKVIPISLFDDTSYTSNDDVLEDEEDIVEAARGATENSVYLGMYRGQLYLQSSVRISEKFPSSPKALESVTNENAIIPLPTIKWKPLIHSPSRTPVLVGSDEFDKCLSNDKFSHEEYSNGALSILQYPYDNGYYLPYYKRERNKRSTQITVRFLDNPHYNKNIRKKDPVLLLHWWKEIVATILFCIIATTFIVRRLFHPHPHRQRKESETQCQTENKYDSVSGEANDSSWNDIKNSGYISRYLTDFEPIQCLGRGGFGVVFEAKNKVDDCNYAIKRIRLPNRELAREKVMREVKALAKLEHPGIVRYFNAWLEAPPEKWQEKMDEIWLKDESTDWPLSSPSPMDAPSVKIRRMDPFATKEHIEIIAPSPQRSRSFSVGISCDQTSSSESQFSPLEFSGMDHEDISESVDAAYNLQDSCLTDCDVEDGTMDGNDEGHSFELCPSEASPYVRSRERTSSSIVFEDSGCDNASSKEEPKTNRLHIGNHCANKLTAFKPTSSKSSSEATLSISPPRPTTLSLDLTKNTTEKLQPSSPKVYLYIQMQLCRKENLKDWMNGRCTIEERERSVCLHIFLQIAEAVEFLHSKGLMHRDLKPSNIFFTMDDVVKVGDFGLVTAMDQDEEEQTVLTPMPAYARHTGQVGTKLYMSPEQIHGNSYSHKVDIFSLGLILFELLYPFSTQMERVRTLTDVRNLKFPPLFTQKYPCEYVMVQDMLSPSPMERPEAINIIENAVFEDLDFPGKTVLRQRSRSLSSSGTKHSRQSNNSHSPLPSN
Platelet DG rel: platelet dense granule release activity. inhibition, %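 (compounds screened at 7.5 µM in platelet-rich plasma)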. human platelet-rich plasma, SFLLRN dense granule ATP release, luminescence. hit rate 0.22% among 300,000;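 active means mean replicate score, as percent of positive control, at or above 50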
STAT1 blocker: inhibitors of IFN-gamma induced STAT1 signaling | NIH 3T3 STAT1-luciferase reporter, luminescence | inhibition, % at 5.5 µM | hit rate 0.35% among 200,000;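 active means inhibition above a set limit, the mean inhibition across all tested compounds plus 3 SD, cut at about 34% in these data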;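 further: 0% = IFN-gamma with DMSO and 100% = IFN-gamma with 300 µM nifuroxazide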
STAT3 blocker: inhibitors of IL-6 induced STAT3 signaling. U3A cells, IL-6 STAT3-luciferase reporter, luminescence; host cell line lacks STAT1. inhibition, % at 5.5 µM. hit rate 0.89% among 190,000;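 active means inhibition above the mean inhibition across all screened compounds plus 3 SD, cut at about 44% in these data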;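 further: 0% = DMSO only wells and 100% = 100 µM nifuroxazide control wells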
The depositor's hits bear a star; . = no result given. The list is not random: actives were taken first. Their share in the collection is about 1.4%.

SMILES | STAT3 activator | PERK inh | Platelet DG rel | STAT1 blocker | STAT3 blocker
COC(/C=C/Nc1ccc(C)cc1)=C(C#N)C#N | 135.8* | 1.4 | 6.0 | 0.5 | -37.3
COc1ccc(C2=NOC(C(=O)NCc3ccc(F)cc3)C2)cc1OC (stereo not drawn) | 133.5* | 0.8 | 13.1 | -4.7 | -35.9
S=c1nc(C2COc3ccccc3O2)[nH][nH]1 (stereo not drawn) | 97.8 | -0.5 | -9.4 | 2.1 | 8.0
COc1ccc(OCCCC(=O)OC(C)C(=O)Nc2ccc(NC(C)=O)cc2)cc1 (stereo not drawn) | . | . | 56.9* | . | .
O=C(CCC(=O)Nc1nnc(C2CCCCC2)s1)Nc1ccccc1 | . | . | 8.6 | . | .
Cc1cc(=O)nc2c3ccccc3n(CC(=O)Nc3ccccc3Br)n12 | . | -1.0 | 2.9 | . | .
COc1cc(C(C#N)N2CCOCC2)ccc1O (stereo not drawn) | 102.8 | 3.5* | . | -10.6 | 2.2
CCOC(=O)N1CCN(CC(=O)N2CCC(C(N)=O)CC2)CC1 | 104.1 | -0.1 | 58.8* | -7.4 | 2.5
COc1cc(/C=N/NC(N)=O)ccc1OCC(=O)Nc1ccc(C)c(C)c1 | 105.4 | 0.6 | 56.3* | 6.5 | -6.4
COc1ccccc1N/N=C/c1ccc2c(c1)OCO2 | 39.5 | -1.8 | -1.3 | 50.7* | 71.6*
CCN(CC)CCn1nc2c3c(cccc3c1=O)-c1ccccc1-2 | 134.5* | 0.2 | -0.9 | -146.8 | -42.6
O=C(CCNC(=O)C1CCN(S(=O)(=O)c2ccccc2)CC1)NCc1ccc(Cl)c(Cl)c1 | . | . | 58.2* | . | .
COc1ccc(C2SCC(=O)N2c2nnc(C34CC5CC(CC(C5)C3)C4)s2)cc1 (stereo not drawn) | 99.3 | 0.6 | -4.6 | -5.9 | -1.8
O=C1C=C(Nc2ccc(O)cc2)C(=O)c2ccccc21 | . | -0.8 | 74.2* | . | .
CC(=O)c1ccc(OCC(=O)N2CCN(S(=O)(=O)c3ccc(C)cc3C)CC2)cc1 | . | . | 8.5 | . | .
O=C1c2ccccc2C(O)N1CCN1CCOCC1 (stereo not drawn) | 107.5 | 1.5 | 53.1* | 3.6 | -3.6
CSCCC(NC(=O)/C(=C/c1ccco1)NC(=O)c1ccco1)C(=O)O (stereo not drawn) | . | . | 4.2 | . | .
CSc1ccc(C2c3[nH]c4ccccc4c3CCN2C(=O)c2cc(C)n(C)n2)cc1 (stereo not drawn) | 148.0* | -0.4 | 2.3 | -34.9 | -47.0
Cc1cc(C)c(C2=CC(c3ccccc3)n3ncnc3N2)cc1C (stereo not drawn) | . | . | -1.3 | . | .
CCOC(=O)c1oc2ccccc2c1NC(=O)CN1CCOCC1 | 105.9 | 0.1 | -0.4 | -2.9 | -4.5
Cc1ccc(/C=C/c2nc3ccccc3s2)s1 | 43.4 | 1.4 | 14.9 | 43.8* | 70.2*
N#Cc1ccsc1NC(=O)c1ccc(Cl)c([N+](=O)[O-])c1 | . | 4.3* | -3.4 | . | .
O=C(O)Cn1ccnc1 | 101.8 | 2.9* | 3.4 | 2.7 | -2.2
Cc1ccc(NC(=O)Cc2nnc(N)s2)cc1 | . | 0.9 | -0.4 | . | .
Cc1cc(C)c(NC(=O)Cn2nnc(C(=O)Nc3ccc(F)cc3F)c2N)c(C)c1 | . | . | 1.6 | . | .
SMILES | STAT3 activator | PERK inh | Platelet DG rel | STAT1 blocker | STAT3 blocker
CCn1c(C)nc2cc(-c3nc4n(n3)Cc3ccccc3-4)ccc21 | 7.2 | -0.3 | 96.7* | 96.2* | 115.2*
CC(C)CC1C(C#N)=C(N)Oc2n[nH]c(-c3cccs3)c21 (stereo not drawn) | 97.5 | -0.6 | 4.6 | 11.0 | 7.4
COc1ccc(OC)c(/C=C2\SC(N3CCCC(C)C3)=NC2=O)c1 (stereo not drawn) | . | . | 7.5 | . | .
COc1ccc(CCN2C(=O)CSC2c2ccc(OC)c(OC)c2)cc1OC (stereo not drawn) | 98.5 | 0.9 | -1.4 | 0.1 | 5.2
Cc1ccc(-n2ncc3c(N4CCN(c5ccccc5)CC4)ncnc32)c(C)c1 | 74.0 | -0.9 | 0.8 | 6.8 | 36.3
Brc1cccc(-c2n[nH]c(-c3ccccc3)n2)c1 | 151.9* | -0.2 | 15.4 | -41.7 | -54.6
Cc1c(C(=O)Nc2nc3ccccc3[nH]2)oc2ccccc12 | 145.1* | -1.2 | 7.6 | -66.4 | -57.6
CCS(=O)(=O)N1CCC(NC(=O)C(Cc2cc(OC)ccc2OC)NC(C)=O)CC1 (stereo not drawn) | . | . | 2.0 | . | .
O=C(c1cc(-c2cccc(Cl)c2)nc2ccccc12)N1CCCC1 | . | . | 8.8 | . | .
Cc1ccc2nc(-c3sc4nc(C)ccc4c3N)[nH]c2c1 | 81.8 | -1.4 | 0.3 | -19.1 | 23.1
Cc1ccc2cc(/C=N/Nc3nc4ccccc4[nH]3)c(Cl)nc2c1 | 113.4 | 3.4* | 38.2 | 6.0 | -16.1
COC(=O)c1ccc(Cl)c(NC(=O)c2ccc(-c3ccccc3)cc2)c1 | 135.6* | 1.7 | . | -1.3 | -31.1
Cn1c(COc2ccccc2)nnc1SCCSc1nnc(COc2ccccc2)n1C | 102.5 | -0.8 | 0.8 | 15.8 | 3.5
Cc1ncc([N+](=O)[O-])n1CC(=O)Nc1ccc(F)cc1 | . | . | 13.8 | . | .
Cn1c(COc2ccc(Br)cc2)nnc1SC1CCc2ccccc2C1=O (stereo not drawn) | 132.9* | -0.4 | -6.2 | 2.6 | -42.5
Nc1nnc(CC(=O)Nc2ccccc2)s1 | . | 3.0* | -7.7 | . | .
N#CC(c1cccc(Cl)c1)c1ccc2c(C(F)(F)F)cc(C(F)(F)F)nc2n1 (stereo not drawn) | 28.6 | 1.0 | 14.8 | 60.5* | 86.2*
COc1ccc2cc(-c3cc(C(=O)O)c4ccccc4n3)ccc2c1 | 16.6 | 0.5 | 30.1 | 72.7* | 95.4*
Cc1cc(C(=O)COC(=O)c2ccc[nH]c2=O)c(C)n1-c1ccccc1 | 59.4 | -1.8 | -6.2 | 36.2* | 49.0*
CN=C1SC(CC(=O)Nc2ccccc2F)C(=O)N1C (stereo not drawn) | 106.3 | 4.4* | 16.2 | -17.0 | -8.6
c1ccc(-c2noc(-c3ccncc3)n2)nc1 | 71.9 | 0.2 | 26.3 | -26.0 | 33.7
Cc1cc(Cn2nnnc2-c2ccncc2)cc(C)c1O | . | . | 0.8 | . | .
CCOc1cc(/C=N/Nc2nc(-c3cccs3)c(NC(C)=O)s2)ccc1O | . | 1.2 | 0.5 | . | .
COc1cc2c(cc1OC)C1=C(C#N)CCC(=NC(=O)c3ccco3)N1CC2 | 119.8 | 0.6 | 1.8 | 1.1 | -10.0
O=C(/C=C/c1ccc([N+](=O)[O-])cc1)NCc1ccccn1 | 105.9 | 1.4 | -4.4 | -9.5 | -1.9
SMILES | STAT3 activator | PERK inh | Platelet DG rel | STAT1 blocker | STAT3 blocker
Cc1cccc(-n2ncc3c(N4CC(C)CC(C)C4)ncnc32)c1 (stereo not drawn) | 90.6 | 0.7 | -3.2 | -36.8 | 19.6
Oc1ccc(-c2n[nH]c(C(F)(F)F)c2-c2ccccc2)c(O)c1 | 40.5 | 0.4 | 4.4 | 41.5* | 71.9*
S=c1[nH]nc(C2COc3ccccc3O2)o1 (stereo not drawn) | 99.7 | 3.0* | -39.2 | -2.1 | 5.2
O=C(NCCc1ccccc1)c1cccnc1 | 105.7 | 1.1 | -2.1 | -29.3 | -6.9
COc1ccccc1/C=C1/C(=O)N(c2ccccc2)N=C1C | . | . | 1.6 | . | .
CSCCC(NS(=O)(=O)c1ccccc1F)C(=O)N1CCCCCCC1 (stereo not drawn) | . | . | -10.9 | . | .
COC(=O)C(NC(C)=O)(Nc1ccc(C)cn1)C(F)(F)F (stereo not drawn) | . | 3.4* | -11.4 | . | .
CCn1ccnc1CN1CCc2c([nH]c3ccccc23)C1CC(C)C (stereo not drawn) | 122.0 | -0.5 | 8.6 | 2.3 | -23.4
COc1ccc(-n2c(-c3ccc(Br)cc3)c[n+]3c2CCc2ccccc2-3)cc1 | 39.4 | -0.8 | 6.5 | 24.6 | 71.6*
